In ChEMBL document CHEMBL1137434, “2-O-carboxymethylpyrogallol derivatives as PTP1B inhibitors with antihyperglycemic activity” (Bioorg Med Chem Lett, 2007):
Active and inactive are the calls of the source. The rule behind the calls is not given here.

Assays:
[1] = molecular target: T1, Tyrosine-protein phosphatase non-receptor type 1 (Homo sapiens, UniProt P18031); assay: Inhibition of PTP1B after 10 mins
T1 sequence (P18031 whole entry): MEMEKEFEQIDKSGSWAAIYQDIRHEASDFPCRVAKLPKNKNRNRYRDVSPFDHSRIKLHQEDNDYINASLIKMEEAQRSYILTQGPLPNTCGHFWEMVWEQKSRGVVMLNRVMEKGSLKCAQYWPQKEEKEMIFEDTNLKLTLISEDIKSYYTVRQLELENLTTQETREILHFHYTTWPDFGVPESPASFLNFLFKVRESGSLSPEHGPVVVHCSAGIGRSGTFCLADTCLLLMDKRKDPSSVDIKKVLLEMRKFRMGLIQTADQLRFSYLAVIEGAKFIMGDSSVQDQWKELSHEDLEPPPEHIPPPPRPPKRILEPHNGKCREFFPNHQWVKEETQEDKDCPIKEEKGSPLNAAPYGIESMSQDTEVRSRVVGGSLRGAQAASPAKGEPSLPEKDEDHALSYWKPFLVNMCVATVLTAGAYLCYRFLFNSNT

[2] = molecular target: T2, Tyrosine-protein phosphatase 1 (Saccharomyces cerevisiae S288c, UniProt P25044); assay: Inhibition of yeast PTP1 after 10 mins
T2 sequence (P25044 whole entry): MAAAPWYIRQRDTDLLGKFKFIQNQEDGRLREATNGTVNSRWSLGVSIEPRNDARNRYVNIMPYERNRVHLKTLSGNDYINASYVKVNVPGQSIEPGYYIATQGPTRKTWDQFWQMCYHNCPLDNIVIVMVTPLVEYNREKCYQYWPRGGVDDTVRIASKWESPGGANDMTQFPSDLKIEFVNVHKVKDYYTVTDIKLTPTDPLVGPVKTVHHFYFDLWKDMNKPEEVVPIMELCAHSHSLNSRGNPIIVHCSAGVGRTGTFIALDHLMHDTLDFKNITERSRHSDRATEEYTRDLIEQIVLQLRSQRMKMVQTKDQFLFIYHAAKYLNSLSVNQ
Method in brief: (§1)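 Enzymes were preincubated 10 min with inhibitor in DMSO, then pNPP was added to start the reaction. Final mix: 2 mM pNPP, 50 mM Hepes, 5 mM EDTA, pH 7, plus 10% enzyme dilution buffer (Hepes, EDTA, 1 mM DTT, BSA). Enzyme levels were native PTP1B 40 nM, SHP-1cat 5 µg/mL, LAR-D1 and TC-PTP 33 U/mL, YOP 50 U/mL and YPTP-1 15 nM. IC50 came from an inhibitor concentration range, as means ± SD of 2–3 experiments.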

[3] = Inhibition of YOP after 10 mins; method in brief: as §1
[4] = molecular target: T3, Tyrosine-protein phosphatase non-receptor type 2 (Homo sapiens, UniProt P17706); assay: Inhibition of TC-PTP after 10 mins; method in brief: as §1
T3 sequence (P17706 whole entry): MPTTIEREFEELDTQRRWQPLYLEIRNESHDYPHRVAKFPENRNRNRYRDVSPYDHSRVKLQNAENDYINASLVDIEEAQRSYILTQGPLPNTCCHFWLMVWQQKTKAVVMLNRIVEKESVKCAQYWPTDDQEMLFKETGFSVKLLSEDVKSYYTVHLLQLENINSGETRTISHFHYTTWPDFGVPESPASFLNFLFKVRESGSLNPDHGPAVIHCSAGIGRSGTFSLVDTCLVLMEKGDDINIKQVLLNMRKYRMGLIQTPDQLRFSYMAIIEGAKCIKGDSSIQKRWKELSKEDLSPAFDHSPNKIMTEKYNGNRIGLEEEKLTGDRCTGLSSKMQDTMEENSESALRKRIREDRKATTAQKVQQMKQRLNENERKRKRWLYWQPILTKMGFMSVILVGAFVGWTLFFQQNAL

[5] = molecular target: Tyrosine-protein phosphatase non-receptor type 6 (Homo sapiens, UniProt P29350); assay: Inhibition of SHP-1 catalytic domain after 10 mins; method in brief: as §1
Homo sapiens = species on record: Homo sapiens; assay: Selectivity for PTP1B over TC-PTP
[6] = Inhibition of LAR-D1 after 10 mins; set-up: species or system Homo sapiens; method in brief: as §1
Mus musculus = species on record: Mus musculus; assay: Antihyperglycemic activity in high fat diet induced C57BL/6JCr Slc mouse assessed as reduction in blood glucose level relative to control; type: functional, organism-based
Method in brief: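 Male C57BL/6J Cr Slc mice, 5 wk old and acclimatized 1 wk, were fed high-fat diet for 8 wk. They were then split into two groups of 7 and fed HFD or HFD plus drug for 4 wk; a lean LFD group served as control. After a 6 h fast, mice received glucose 1 g/kg ip. Tail-blood glucose was read at baseline and at 20, 40, 60, 90 and 120 min.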

Sequence of Tyrosine-protein phosphatase non-receptor type 6 (P29350 whole entry, the tested form may be a part): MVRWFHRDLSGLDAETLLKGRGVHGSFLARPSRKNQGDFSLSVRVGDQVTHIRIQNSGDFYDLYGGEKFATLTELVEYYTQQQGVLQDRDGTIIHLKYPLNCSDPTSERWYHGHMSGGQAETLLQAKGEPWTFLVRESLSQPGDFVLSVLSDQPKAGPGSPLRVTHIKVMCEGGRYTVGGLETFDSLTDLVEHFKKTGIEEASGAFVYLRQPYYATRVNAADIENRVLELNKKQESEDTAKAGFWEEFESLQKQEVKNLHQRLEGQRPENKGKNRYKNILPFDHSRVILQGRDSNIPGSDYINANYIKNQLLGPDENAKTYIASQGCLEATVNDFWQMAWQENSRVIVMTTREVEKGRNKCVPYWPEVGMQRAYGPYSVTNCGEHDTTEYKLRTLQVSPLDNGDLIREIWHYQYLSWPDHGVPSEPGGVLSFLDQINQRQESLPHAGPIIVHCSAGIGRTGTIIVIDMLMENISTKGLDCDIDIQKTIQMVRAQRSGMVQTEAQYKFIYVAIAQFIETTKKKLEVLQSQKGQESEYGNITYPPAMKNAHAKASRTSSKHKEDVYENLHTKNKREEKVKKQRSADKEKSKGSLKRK

Row | Structure (SMILES) | IC50 [1] [µM] | IC50 [2] [µM] | IC50 [3] [µM] | IC50 [4] [µM] | IC50 [5] [µM] | Selectivity ratio (Homo sapiens) | IC50 [6] [µM] | Ki [4] [µM] | Ki [1] [µM] | Activity (Mus musculus)
1 | O=C(O)COc1c(O)cccc1OCc1ccc(C(F)(F)F)cc1 | > 1000 | – | – | – | – | – | – | – | – | –
2 | O=C(O)COc1c(O)cc(-c2ccccc2)cc1OCc1ccc(C(F)(F)F)cc1 | 17 | – | – | – | – | – | – | – | – | –
3 | O=C(O)COc1c(O)cc(-c2cccc(C(F)(F)F)c2)cc1OCc1ccc(C(F)(F)F)cc1 | 5 | 17 | 21 | 65 | 13 | 5 | > 200 | – | – | –
4 | O=C(O)COc1c(O)cc(-c2ccc(C(F)(F)F)cc2)cc1OCc1ccc(C(F)(F)F)cc1 | 5.4 | 23 | 13 | 44 | 12 | 5 | > 200 | – | – | –
5 | O=C(O)COc1c(O)cc(-c2cc(C(F)(F)F)cc(C(F)(F)F)c2)cc1OCc1ccc(C(F)(F)F)cc1 | 2 | 9 | 6 | 22 | 4 | 7 | 116 | 8.2 | 1.1 | Active
6 | O=C(O)COc1c(O)cc(-c2ccccc2)cc1O | > 1000 | – | – | – | – | – | – | – | – | –
7 | O=C(O)COc1c(O)cc(-c2cc(C(F)(F)F)cc(C(F)(F)F)c2)cc1OCc1ccccc1 | 5.7 | 20 | 15 | 37 | 9 | 5 | > 200 | – | – | –
8 | COc1cc(COc2cc(-c3ccccc3)cc(O)c2OCC(=O)O)cc(OC)c1 | 40 | – | – | – | – | – | – | – | – | –
9 | O=C(O)COc1c(O)cc(-c2cccc(C(F)(F)F)c2)cc1OCc1ccccc1 | 2.2 | 52 | 33 | 120 | 38 | 5 | > 200 | – | – | –

Continued, in another order:

Row | IC50 [1] [µM] | IC50 [2] [µM] | IC50 [3] [µM] | IC50 [4] [µM] | IC50 [5] [µM] | Selectivity ratio (Homo sapiens) | IC50 [6] [µM] | Ki [4] [µM] | Ki [1] [µM] | Structure (SMILES) | Activity (Mus musculus)
10 | 300 | – | – | – | – | – | – | – | – | O=C(O)COc1c(O)cc(Br)cc1OCc1ccccc1 | –
11 | 93 | – | – | – | – | – | – | – | – | O=C(O)COc1c(O)cc(-c2ccccc2)cc1OCc1ccccc1 | –
12 | 73 | – | – | – | – | – | – | – | – | O=C(O)COc1c(O)cc(Br)cc1OCc1ccc(C(F)(F)F)cc1 | –
13 | > 1000 | – | – | – | – | – | – | – | – | O=C(O)COc1c(O)cccc1OCc1ccccc1 | –
14 | 13 | 17 | 34 | 96 | 25 | 5 | > 200 | – | – | O=C(O)COc1c(O)cc(-c2ccc(C(F)(F)F)cc2)cc1OCc1ccccc1 | –
